Laboratory results taken from ChEMBL document CHEMBL4689842, “EUbOPEN Chemogenomics Library wave 1” (2021).

Tests used:
HEK-293T = assay: Multiplex assay against HEK293T; assay type: toxicity, cell-based; settings: human;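 on Population Tubulin-Different-Phenotype (%): share of the cells with healthy nuclei that show this phenotype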
Outline: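 Phenotypes for tubulin, mitochondrial mass and membrane permeability are expressed as per cents of healthy-nucleus cells. Cells were stained live at seeding with Hoechst33342, BioTracker Green Microtubule Cytoskeleton Dye, MitoTracker Red and Annexin V Alexa Fluor 680, then imaged after compound addition on a CQ1 microscope at 37°C and 5% CO2. Machine-learning gating in CellPathfinder separated Hoechst high-intensity objects from normal cells, divided normal cells by nuclear state (healthy, pyknosed, fragmented) and divided pyknosed cells into mitotic or apoptotic.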

Fibroblast = assay: Incucyte cell viability with human fibroblast; assay type: toxicity, cell-based; settings: 10 µM, compound concentration 10 uM; further: filed as whole numbers so only -1 and 0 and 1 occur
[1] = 12 h, 1 µM, compound concentration 1 uM, replicate 1
[2] = 12 h, 1 µM, compound concentration 1 uM, replicate 2
[3] = 12 h, 10 µM, compound concentration 10 uM, replicate 1
[4] = 12 h, 10 µM, compound concentration 10 uM, replicate 2
[5] = 24 h, 1 µM, compound concentration 1 uM, replicate 1
[6] = 24 h, 1 µM, compound concentration 1 uM, replicate 2
[7] = 24 h, 10 µM, compound concentration 10 uM, replicate 1
[8] = 24 h, 10 µM, compound concentration 10 uM, replicate 2
[9] = 48 h, 1 µM, compound concentration 1 uM, replicate 1
[10] = 48 h, 1 µM, compound concentration 1 uM, replicate 2
[11] = 48 h, 10 µM, compound concentration 10 uM, replicate 1
[12] = 48 h, 10 µM, compound concentration 10 uM, replicate 2

## CC(Cc1ccc(O)c(O)c1)C(C)Cc1ccc(O)c(O)c1 (stereo unspecified) [NORDIHYDROGUAIARETIC ACID]
HEK-293T; [1]
  Population Apoptotic (%): 42%
  Population Fragmented Nuclei (%): 12%
  Population Healthy Nuclei (%): 34%
  Population Hoechst High Intensity Objects (%): 16%
  Population Mitochondria Different-Phenotype (%): 81%
  Population Mitotic Cells (%): 57%
  Population Normal (%): 83%
  Population Pyknosed Nuclei (%): 52%
  Population Tubulin-Different-Phenotype (%): 6%
  Total Cell Count: 150
HEK-293T; [2]
  Population Apoptotic (%): 8%
  Population Fragmented Nuclei (%): 6%
  Population Healthy Nuclei (%): 36%
  Population Hoechst High Intensity Objects (%): 5%
  Population Membrane Permeable-Phenotype (%): 2%
  Population Mitochondria Different-Phenotype (%): 28%
  Population Mitotic Cells (%): 91%
  Population Normal (%): 94%
  Population Pyknosed Nuclei (%): 57%
  Population Tubulin-Different-Phenotype (%): 11%
  Total Cell Count: 194
HEK-293T; [3]
  Population Apoptotic (%): 33%
  Population Fragmented Nuclei (%): 12%
  Population Healthy Nuclei (%): 49%
  Population Hoechst High Intensity Objects (%): 15%
  Population Membrane Permeable-Phenotype (%): 3%
  Population Mitochondria Different-Phenotype (%): 71%
  Population Mitotic Cells (%): 66%
  Population Normal (%): 84%
  Population Pyknosed Nuclei (%): 37%
  Population Tubulin-Different-Phenotype (%): 2%
  Total Cell Count: 211
HEK-293T; [4]
  Population Apoptotic (%): 11%
  Population Fragmented Nuclei (%): 6%
  Population Healthy Nuclei (%): 55%
  Population Hoechst High Intensity Objects (%): 4%
  Population Membrane Permeable-Phenotype (%): 1%
  Population Mitochondria Different-Phenotype (%): 14%
  Population Mitotic Cells (%): 88%
  Population Normal (%): 95%
  Population Pyknosed Nuclei (%): 38%
  Population Tubulin-Different-Phenotype (%): 0%
  Total Cell Count: 254
HEK-293T; [5]
  Population Apoptotic (%): 35%
  Population Fragmented Nuclei (%): 12%
  Population Healthy Nuclei (%): 42%
  Population Hoechst High Intensity Objects (%): 12%
  Population Membrane Permeable-Phenotype (%): 1%
  Population Mitochondria Different-Phenotype (%): 46%
  Population Mitotic Cells (%): 64%
  Population Normal (%): 87%
  Population Pyknosed Nuclei (%): 45%
  Population Tubulin-Different-Phenotype (%): 15%
  Total Cell Count: 156
HEK-293T; [6]
  Population Apoptotic (%): 18%
  Population Fragmented Nuclei (%): 5%
  Population Healthy Nuclei (%): 48%
  Population Hoechst High Intensity Objects (%): 3%
  Population Membrane Permeable-Phenotype (%): 6%
  Population Mitochondria Different-Phenotype (%): 11%
  Population Mitotic Cells (%): 81%
  Population Normal (%): 96%
  Population Pyknosed Nuclei (%): 46%
  Population Tubulin-Different-Phenotype (%): 12%
  Total Cell Count: 212
HEK-293T; [7]
  Population Apoptotic (%): 27%
  Population Fragmented Nuclei (%): 17%
  Population Healthy Nuclei (%): 39%
  Population Hoechst High Intensity Objects (%): 7%
  Population Membrane Permeable-Phenotype (%): 0%
  Population Mitochondria Different-Phenotype (%): 50%
  Population Mitotic Cells (%): 72%
  Population Normal (%): 92%
  Population Pyknosed Nuclei (%): 42%
  Population Tubulin-Different-Phenotype (%): 7%
  Total Cell Count: 192
HEK-293T; [8]
  Population Apoptotic (%): 16%
  Population Fragmented Nuclei (%): 8%
  Population Healthy Nuclei (%): 58%
  Population Hoechst High Intensity Objects (%): 3%
  Population Membrane Permeable-Phenotype (%): 1%
  Population Mitochondria Different-Phenotype (%): 4%
  Population Mitotic Cells (%): 83%
  Population Normal (%): 96%
  Population Pyknosed Nuclei (%): 32%
  Population Tubulin-Different-Phenotype (%): 1%
  Total Cell Count: 255
HEK-293T; [9]
  Population Apoptotic (%): 21%
  Population Fragmented Nuclei (%): 11%
  Population Healthy Nuclei (%): 68%
  Population Hoechst High Intensity Objects (%): 8%
  Population Membrane Permeable-Phenotype (%): 5%
  Population Mitochondria Different-Phenotype (%): 19%
  Population Mitotic Cells (%): 78%
  Population Normal (%): 91%
  Population Pyknosed Nuclei (%): 20%
  Population Tubulin-Different-Phenotype (%): 14%
  Total Cell Count: 223
HEK-293T; [10]
  Population Apoptotic (%): 14%
  Population Fragmented Nuclei (%): 7%
  Population Healthy Nuclei (%): 69%
  Population Hoechst High Intensity Objects (%): 5%
  Population Membrane Permeable-Phenotype (%): 7%
  Population Mitochondria Different-Phenotype (%): 1%
  Population Mitotic Cells (%): 85%
  Population Normal (%): 94%
  Population Pyknosed Nuclei (%): 23%
  Population Tubulin-Different-Phenotype (%): 16%
  Total Cell Count: 312
HEK-293T; [11]
  Population Apoptotic (%): 21%
  Population Fragmented Nuclei (%): 21%
  Population Healthy Nuclei (%): 50%
  Population Hoechst High Intensity Objects (%): 11%
  Population Membrane Permeable-Phenotype (%): 7%
  Population Mitochondria Different-Phenotype (%): 5%
  Population Mitotic Cells (%): 78%
  Population Normal (%): 88%
  Population Pyknosed Nuclei (%): 28%
  Population Tubulin-Different-Phenotype (%): 3%
  Total Cell Count: 187
HEK-293T; [12]
  Population Apoptotic (%): 14%
  Population Fragmented Nuclei (%): 7%
  Population Healthy Nuclei (%): 67%
  Population Hoechst High Intensity Objects (%): 4%
  Population Membrane Permeable-Phenotype (%): 5%
  Population Mitochondria Different-Phenotype (%): 1%
  Population Mitotic Cells (%): 85%
  Population Normal (%): 95%
  Population Pyknosed Nuclei (%): 25%
  Population Tubulin-Different-Phenotype (%): 1%
  Total Cell Count: 280
Fibroblast; 0 h, replicate number 1, timepoint 0 hours
  Growth Rate: 0
Fibroblast; 6 h, replicate number 1, timepoint 6 hours
  Growth Rate: 0
Fibroblast; 12 h, replicate number 1, timepoint 12 hours
  Growth Rate: 0
Fibroblast; 18 h, replicate number 1, timepoint 18 hours
  Growth Rate: 0
Fibroblast; 24 h, replicate number 1, timepoint 24 hours
  Growth Rate: 0
